Converted amounts (≈) assume the structure as drawn. Bridge positions count the residues as written; N and C are the ends. Square brackets hold non-standard residues; d marks the D form. Peptide text beside a SMILES is read from it. * marks the point of attachment. dGly(nOct) = CCCCCCCC[C@@H](N)C(=O)O; Gly(octyl) = CCCCCCCC[C@H](N)C(=O)O; hSer = N[C@@H](CCO)C(=O)O; Octanoyl = CCCCCCCC(=O)*; Dab = NCC[C@H](N)C(=O)O
Tests used:
Acinetobacter baumannii [1] = test: Antibacterial activity against clinical isolate carbapenem and polymyxin resistant Acinetobacter baumannii Ptyela 100734512:2 after 18 hrs by 2 fold serial dilution method; assay type: functional
How it was run: (§1)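 Polymyxin-resistant clinical isolates were grown overnight at 37 °C in NB or MHB with shaking, diluted 50-fold in MHB and grown 1.5–3 h to mid-log phase. The inoculum was 5×10^5 CFU/mL. Compounds were 2-fold broth serial dilutions, final 32 to 0.015 μg/mL; the polymyxin controls ran 128–0.06 μg/mL. The MIC was the lowest concentration with no visible growth after 18 h at 37 °C.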

Klebsiella pneumoniae [2] = test: Antibacterial activity against Klebsiella pneumoniae ATCC BAA-2146 expressing NDM-1 after 18 hrs by 2 fold serial dilution method; assay type: functional
How it was run: (§2)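 Overnight cultures at 37 °C in nutrient or Mueller Hinton broth with shaking were diluted 50-fold in MHB and grown 1.5–3 h to mid-log phase. The inoculum was 5×10^5 CFU/mL in MHB. Compounds were 2-fold serially diluted, final 32 to 0.015 μg/mL. After 18 h at 37 °C, the MIC was read visually as the lowest concentration with no visible growth.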

Pseudomonas aeruginosa [3] = test: Antibacterial activity against clinical isolate polymyxin resistant Pseudomonas aeruginosa PA9704 after 18 hrs by 2 fold serial dilution method; assay type: functional; how it was run: as §1
[4] = Cytotoxicity against human HepG2 cells after 24 hrs by resazurin assay; assay type: cell-based; details: HepG2 cells
Escherichia coli = test: Antibacterial activity against Escherichia coli ATCC 25922 after 18 hrs by 2 fold serial dilution method; assay type: functional
How it was run: (§3)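 Overnight cultures in nutrient or Mueller Hinton broth at 37 °C with shaking, diluted 50-fold into fresh MHB and grown 1.5–3 h to mid-log. Inoculum 5×10^5 CFU/mL in 2-fold serial dilutions, final range 32 to 0.015 μg/mL. MIC read visually after 18 h at 37 °C as the lowest concentration with no visible growth.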

Klebsiella pneumoniae [5] = test: Antibacterial activity against clinical isolate carbapenem and polymyxin resistant Klebsiella pneumoniae 138-16357-20362 after 18 hrs by 2 fold serial dilution method; assay type: functional; how it was run: as §1
Klebsiella pneumoniae [6] = test: Antibacterial activity against clinical isolate carbapenem and polymyxin resistant Klebsiella pneumoniae Koprana 100650661:1 after 18 hrs by 2 fold serial dilution method; assay type: functional; how it was run: as §1
Pseudomonas aeruginosa [7] = test: Antibacterial activity against Pseudomonas aeruginosa ATCC 27853 after 18 hrs by 2 fold serial dilution method; assay type: functional; how it was run: as §3
Acinetobacter baumannii [8] = test: Antibacterial activity against Acinetobacter baumannii ATCC 19606 after 18 hrs by 2 fold serial dilution method; assay type: functional; how it was run: as §3
Klebsiella pneumoniae [9] = test: Antibacterial activity against multidrug resistant Klebsiella pneumoniae ATCC 700603 after 18 hrs by 2 fold serial dilution method; assay type: functional; how it was run: as §2
Staphylococcus aureus = test: microbe, parasite or virus in culture; details: ATCC 25923, 18 h
Klebsiella pneumoniae [10] = test: Antibacterial activity against Klebsiella pneumoniae ATCC 13883 after 18 hrs by 2 fold serial dilution method; assay type: functional; how it was run: as §3
Pseudomonas aeruginosa [11] = test: Antibacterial activity against clinical isolate polymyxin resistant Pseudomonas aeruginosa FADDI-PA070 after 18 hrs by 2 fold serial dilution method; assay type: functional; how it was run: as §1
[12] = Klebsiella pneumoniae, 700603, 18 h

CCCCCCCC(=O)N[C@@H](CCN)C(=O)N[C@H](C(=O)N[C@@H](CCN)C(=O)N[C@H]1CCNC(=O)[C@H]([C@@H](C)O)NC(=O)[C@H](CCN)NC(=O)[C@H](CCN)NC(=O)[C@H](CC(C)C)NC(=O)[C@@H](Cc2ccccc2)NC(=O)[C@H](CCNC(=O)[C@@H](N)CCC(=O)O)NC1=O)[C@@H](C)O (Octanoyl-[Dab]T[Dab][Dab][Dab](Glu)[dF]L[Dab][Dab]T; lactam 4-C)
MIC (Acinetobacter baumannii [1]; Ptyela 100734512:2, 18 h): > 32 µg/mL
MIC (Klebsiella pneumoniae [2]; ATCC BAA-2146, 18 h): 32 µg/mL (≈ 24.3 µM)
MIC (Pseudomonas aeruginosa [3]; PA9704, 18 h): > 32 µg/mL
CC50 at 24 h [4]: > 300 µM
MIC (Escherichia coli; ATCC 25922, 18 h): > 32 µg/mL
MIC (Klebsiella pneumoniae [5]; 138-16357-20362, 18 h): > 32 µg/mL
MIC (Klebsiella pneumoniae [6]; Koprana 100650661:1, 18 h): > 32 µg/mL
MIC (Pseudomonas aeruginosa [7]; ATCC 27853, 18 h): > 32 µg/mL
MIC (Acinetobacter baumannii [8]; ATCC 19606, 18 h): > 32 µg/mL
MIC (Klebsiella pneumoniae [9]; [12]): > 32 µg/mL
MIC (Staphylococcus aureus): > 32 µg/mL
MIC (Klebsiella pneumoniae [10]; ATCC 13883, 18 h): > 32 µg/mL
MIC (Pseudomonas aeruginosa [11]; FADDI-PA070, 18 h): > 32 µg/mL

CCCCCCCC(=O)N[C@@H](CCN)C(=O)N[C@H](C(=O)N[C@@H](CCN)C(=O)N[C@H]1CCNC(=O)[C@H]([C@@H](C)O)NC(=O)[C@H](CCN)NC(=O)[C@H](CCO)NC(=O)[C@H](CC(C)C)NC(=O)[C@@H](Cc2ccccc2)NC(=O)[C@H](CCN)NC1=O)[C@@H](C)O (Octanoyl-[Dab]T[Dab][Dab][Dab][dF]L[hSer][Dab]T; lactam 4-C)
MIC (Acinetobacter baumannii [1]; Ptyela 100734512:2, 18 h): > 32 µg/mL
MIC (Klebsiella pneumoniae [2]; ATCC BAA-2146, 18 h): 2 µg/mL (≈ 1.68 µM)
MIC (Pseudomonas aeruginosa [3]; PA9704, 18 h): > 32 µg/mL
CC50 at 24 h [4]: > 300 µM
MIC (Escherichia coli; ATCC 25922, 18 h): 1 µg/mL (≈ 0.84 µM)
MIC (Klebsiella pneumoniae [5]; 138-16357-20362, 18 h): > 32 µg/mL
MIC (Klebsiella pneumoniae [6]; Koprana 100650661:1, 18 h): > 32 µg/mL
MIC (Pseudomonas aeruginosa [7]; ATCC 27853, 18 h): 4 µg/mL (≈ 3.36 µM)
MIC (Acinetobacter baumannii [8]; ATCC 19606, 18 h): 8 µg/mL (≈ 6.72 µM)
MIC (Klebsiella pneumoniae [9]; [12]): 2 µg/mL (≈ 1.68 µM)
MIC (Staphylococcus aureus): > 32 µg/mL
MIC (Klebsiella pneumoniae [10]; ATCC 13883, 18 h): > 32 µg/mL
MIC (Pseudomonas aeruginosa [11]; FADDI-PA070, 18 h): > 32 µg/mL

CCCCCCCC[C@@H]1NC(=O)[C@@H](Cc2ccccc2)NC(=O)[C@H](CCN)NC(=O)[C@@H](NC(=O)[C@H](CCN)NC(=O)[C@@H](NC(=O)[C@H](CCN)NC(=O)CCCCCCC)[C@@H](C)O)CCNC(=O)[C@H]([C@@H](C)O)NC(=O)[C@H](CCN)NC(=O)[C@H](CCN)NC1=O (Octanoyl-[Dab]T[Dab][Dab][Dab][dF][Gly(octyl)][Dab][Dab]T; lactam 4-C)
MIC (Pseudomonas aeruginosa [7]; ATCC 27853, 18 h): 1 µg/mL (≈ 0.803 µM)
MIC (Acinetobacter baumannii [8]; ATCC 19606, 18 h): 2 µg/mL (≈ 1.61 µM)
MIC (Klebsiella pneumoniae [10]; ATCC 13883, 18 h): 4 µg/mL (≈ 3.21 µM)

CCCCCCCC[C@H]1NC(=O)[C@H](CCN)NC(=O)[C@@H](NC(=O)[C@H](CCN)NC(=O)[C@@H](NC(=O)[C@H](CCN)NC(=O)CCCCCCC)[C@@H](C)O)CCNC(=O)[C@H]([C@@H](C)O)NC(=O)[C@H](CCN)NC(=O)[C@H](CCN)NC(=O)[C@H](CC(C)C)NC1=O (Octanoyl-[Dab]T[Dab][Dab][Dab][dGly(nOct)]L[Dab][Dab]T; lactam 4-C)
MIC (Pseudomonas aeruginosa [7]; ATCC 27853, 18 h): 4 µg/mL (≈ 3.3 µM)
MIC (Acinetobacter baumannii [8]; ATCC 19606, 18 h): 1 µg/mL (≈ 0.825 µM)
MIC (Klebsiella pneumoniae [10]; ATCC 13883, 18 h): 1 µg/mL (≈ 0.825 µM)

CN[C@@H](CC(C)C)C(=O)N[C@H]1C(=O)N[C@@H](CC(N)=O)C(=O)N[C@H]2C(=O)N[C@H]3C(=O)N[C@H](C(=O)N[C@@H](C(=O)O)c4cc(O)cc(O)c4-c4cc3ccc4O)[C@H](O)c3ccc(c(Cl)c3)Oc3cc2cc(c3O[C@H]2O[C@@H](CO)[C@H](O)[C@@H](O)[C@@H]2O[C@@H]2C[C@@](C)(N)[C@@H](O)[C@@H](C)O2)Oc2ccc(cc2Cl)[C@H]1O
CC50 at 24 h [4]: > 300 µM

CCCCCCCC(=O)N[C@@H](CCN)C(=O)N[C@H](C(=O)N[C@@H](CCN)C(=O)N[C@H]1CCNC(=O)[C@H]([C@@H](C)O)NC(=O)[C@H](CCN)NC(=O)[C@H](Cc2ccc(N)cc2)NC(=O)[C@H](CC(C)C)NC(=O)[C@@H](Cc2ccccc2)NC(=O)[C@H](CCN)NC1=O)[C@@H](C)O
MIC (Acinetobacter baumannii [1]; Ptyela 100734512:2, 18 h): > 32 µg/mL
MIC (Klebsiella pneumoniae [2]; ATCC BAA-2146, 18 h): 2 µg/mL (≈ 1.6 µM)
MIC (Pseudomonas aeruginosa [3]; PA9704, 18 h): > 32 µg/mL
MIC (Escherichia coli; ATCC 25922, 18 h): 0.5 µg/mL (≈ 0.4 µM)
MIC (Klebsiella pneumoniae [5]; 138-16357-20362, 18 h): > 32 µg/mL
MIC (Klebsiella pneumoniae [6]; Koprana 100650661:1, 18 h): > 32 µg/mL
MIC (Pseudomonas aeruginosa [7]; ATCC 27853, 18 h): 8 µg/mL (≈ 6.39 µM)
MIC (Acinetobacter baumannii [8]; ATCC 19606, 18 h): 4 µg/mL (≈ 3.2 µM)
MIC (Klebsiella pneumoniae [9]; [12]): 1 µg/mL (≈ 0.799 µM)
MIC (Staphylococcus aureus): > 32 µg/mL
MIC (Klebsiella pneumoniae [10]; ATCC 13883, 18 h): 8 µg/mL (≈ 6.39 µM)
MIC (Pseudomonas aeruginosa [11]; FADDI-PA070, 18 h): 32 µg/mL (≈ 25.6 µM)

GENTAMICIN
MIC (Acinetobacter baumannii [1]): > 32 µg/mL
MIC (Klebsiella pneumoniae [2]): > 32 µg/mL
MIC (Pseudomonas aeruginosa [3]): > 32 µg/mL
MIC (Escherichia coli): 0.25 µg/mL
MIC (Klebsiella pneumoniae [5]): 1 µg/mL
MIC (Klebsiella pneumoniae [6]): > 32 µg/mL
MIC (Pseudomonas aeruginosa [7]): 1 µg/mL
MIC (Acinetobacter baumannii [8]): 32 µg/mL
MIC (Klebsiella pneumoniae [9]): 8 µg/mL
MIC (Klebsiella pneumoniae [10]): 0.25 µg/mL
MIC (Pseudomonas aeruginosa [11]): 32 µg/mL

— ChEMBL document CHEMBL3774373, “Activity and Predicted Nephrotoxicity of Synthetic Antibiotics Based on Polymyxin B” (J Med Chem, 2016)
